Usually half-life stands for the time needed for the level to fall by half in the phase considered. A low value points to fast loss. Broadly, the IC50 is the point on the concentration scale where inhibition reaches its midpoint.

Results on twelve compounds are retold here after ChEMBL document CHEMBL1130387, “Design of a potent combined pseudopeptide endothelin-A/endothelin-B receptor antagonist, Ac-DBhg16-Leu-Asp-Ile-[NMe]Ile-Trp21 (PD 156252): examination of its pharmacokinetic and spectral properties” (J Med Chem, 1997).

Numbered stars: 1 amine (or outer) side, 2 acyl side, 3 side chain; on linkers, the order of the positions; unused ones are H or OH. Square brackets hold non-standard residues; d marks the D form. Peptide text beside a SMILES is read from it. dGly(5-dibenzosuberyl) = N[C@@H](C(=O)O)C1c2ccccc2CCc2ccccc21; X2 = O=C([C@@H](N[*:1])C1c2ccccc2CCc2ccccc21)[*:2]; NMeDip = CN[C@H](C(=O)O)C(c1ccccc1)c1ccccc1; NMeW = CN[C@@H](Cc1c[nH]c2ccccc12)C(=O)O; Dip = N[C@H](C(=O)O)C(c1ccccc1)c1ccccc1; NMeI = CC[C@H](C)[C@H](NC)C(=O)O; NMeD = CN[C@@H](CC(=O)O)C(=O)O

Data set [1] is described as follows: Stability in rat intestinal perfusate. It is filed as ADME. In a few lines:
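Stability measured by incubation in rat intestinal perfusate in vitro. Values are the mean of at least three determinations ± SEM from two perfusate preparations. Perfusate leucine aminopeptidase activity was 0.05–0.32 nkat/mL. Degradation was also checked with a potato tuber carboxypeptidase inhibitor added.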

The species entered for data set [2] is Oryctolagus cuniculus. As to the kind of experiment: Ability to antagonize endothelin -1 (ET-1) stimulated vasoconstriction in vitro in rabbit femoral artery. The following applies: read-out: pA2 (converted). It is filed as functional.
Data set [3] has as its target T1, Endothelin receptor type B (Rattus norvegicus, UniProt P21451).
T1 sequence (P21451 whole entry): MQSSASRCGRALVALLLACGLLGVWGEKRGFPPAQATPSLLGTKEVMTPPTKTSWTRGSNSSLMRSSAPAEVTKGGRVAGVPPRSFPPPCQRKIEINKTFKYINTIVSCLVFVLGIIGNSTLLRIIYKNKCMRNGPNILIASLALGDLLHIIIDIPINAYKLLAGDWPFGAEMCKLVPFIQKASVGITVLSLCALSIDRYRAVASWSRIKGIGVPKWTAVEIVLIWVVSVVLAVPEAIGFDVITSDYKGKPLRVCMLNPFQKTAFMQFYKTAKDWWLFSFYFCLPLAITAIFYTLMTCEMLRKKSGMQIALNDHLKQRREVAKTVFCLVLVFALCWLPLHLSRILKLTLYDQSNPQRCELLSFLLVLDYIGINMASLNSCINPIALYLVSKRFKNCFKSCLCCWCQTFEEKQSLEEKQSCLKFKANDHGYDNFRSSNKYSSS
As to the kind of experiment: Inhibition of binding to Endothelin B receptor of rat cerebellar membranes. The class given is cell membranes, Membrane. In a few lines: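 Competition binding assays: ETA on rabbit renal vascular smooth muscle cells, ETB on rat cerebellar membranes. Each IC50 comes from a single competition experiment with points measured in duplicate. Where more than one IC50 was determined, values are given as mean ± SEM.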

The test system of another data set is Caco-2. The data set is described as follows: Permeability in Caco-2 Cell monolayers for the compound. The class given is functional, cell-based. The following applies: Homo sapiens. In a few lines:
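Transport measured across Caco-2 monolayers (human colon adenocarcinoma line that differentiates to an enterocyte-like phenotype). Each value is the mean of three to five cell monolayers, with standard errors.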
For orientation: Caco-2 cells form a polarised layer with tight junctions and transporters.

The species named for data set [4] is Oryctolagus cuniculus. The data set is described as follows: Ability to antagonize […] SRTX-6c stimulated vasoconstriction in vitro in rabbit pulmonary artery. It is filed as functional. The following applies: read-out: pA2 (converted).

The compound `CC[C@H](C)[C@H](NC(=O)[C@H](CC(=O)O)NC(=O)[C@H](CC(C)C)NC(=O)[C@H](NC(C)=O)C1c2ccccc2CCc2ccccc21)C(=O)N(C)[C@H](C(=O)N[C@@H](Cc1c[nH]c2ccccc12)C(=O)O)[C@@H](C)CC` had a half-life in data set [1] of 538 min. In addition, the Kb in the data set filed under Oryctolagus cuniculus [2] is 50.1 nM. Turning to `CC[C@H](C)[C@H](NC(=O)[C@H](CC(=O)O)NC(=O)[C@H](CC(C)C)N(C)C(=O)[C@H](NC(C)=O)C(c1ccccc1)c1ccccc1)C(=O)N[C@H](C(=O)N[C@@H](Cc1c[nH]c2ccccc12)C(=O)O)[C@@H](C)CC`, in data set [3], the IC50 stood at 600 nM. Compound `CC[C@H](C)[C@H](NC(=O)[C@@H](NC(=O)[C@H](CC(=O)O)NC(=O)[C@H](CC(C)C)NC(=O)[C@H](NC(C)=O)C(c1ccccc1)c1ccccc1)[C@@H](C)CC)C(=O)CNC(=O)[C@@H](N)Cc1c[nH]c2ccccc12` had an IC50 in data set [3] greater than 250 nM. Regarding `CC[C@@H](C)[C@H](C(=O)N[C@@H](Cc1c[nH]c2ccccc12)C(=O)O)N(C)C(=O)[C@@H](NC(=O)[C@@H](CC(=O)O)NC(=O)[C@H](CC(C)C)NC(=O)[C@H](NC(C)=O)C1c2ccccc2CCc2ccccc21)[C@@H](C)CC`, the Permeability (10e4*cm min-1) in the data set on Caco-2 stood at 6.3.

`CC[C@H](C)[C@H](NC(=O)[C@H](CC(=O)O)NC(=O)[C@H](CC(C)C)NC(=O)[C@@H](NC(C)=O)C(c1ccccc1)c1ccccc1)C(=O)N[C@H](C(=O)N[C@@H](Cc1c[nH]c2ccccc12)C(=O)O)[C@@H](C)CC` (Ac-[Dip]LDIIW-OH): in data set [1], the half-life stood at 18.1 min. In addition, in the data set with Caco-2, the Permeability (10e4*cm min-1) was determined as 2. In addition, the Kb in the data set filed under Oryctolagus cuniculus [4] was 501 nM; in the data set listed under Oryctolagus cuniculus [2] it was 251 nM. In data set [3], `CC[C@H](C)[C@H](NC(=O)[C@H](CC(=O)O)NC(=O)[C@H](CC(C)C)NC(=O)[C@@H](NC(C)=O)C(c1ccccc1)c1ccccc1)C(=O)N[C@H](C(=O)N(C)[C@@H](Cc1c[nH]c2ccccc12)C(=O)O)[C@@H](C)CC` (Ac-[Dip]LDII[NMeW]-OH) yielded an IC50 of 11000 nM.

In data set [1], `CC[C@H](C)[C@H](NC(=O)[C@H](CC(=O)O)NC(=O)[C@H](CC(C)C)NC(=O)[C@@H](NC(C)=O)C(c1ccccc1)c1ccccc1)C(=O)N(C)[C@H](C(=O)N[C@@H](Cc1c[nH]c2ccccc12)C(=O)O)[C@@H](C)CC` (Ac-[Dip]LDI[NMeI]W-OH) came in with a half-life of 875 min. The Permeability (10e4*cm min-1) in the data set with Caco-2 was 2. In data set [3], this compound had an IC50 of 80 nM. For `CC[C@H](C)[C@H](NC(=O)[C@H]([C@@H](C)CC)N(C)C(=O)[C@H](CC(=O)O)NC(=O)[C@H](CC(C)C)NC(=O)[C@@H](NC(C)=O)C(c1ccccc1)c1ccccc1)C(=O)N[C@@H](Cc1c[nH]c2ccccc12)C(=O)O` (Ac-[Dip]LD[NMeI]IW-OH), the IC50 in data set [3] is greater than 1000 nM. Still for that read-out and setting: the same measure for `CC[C@H](C)[C@H](NC(=O)[C@@H](NC(=O)[C@H](CC(=O)O)N(C)C(=O)[C@H](CC(C)C)NC(=O)[C@@H](NC(C)=O)C(c1ccccc1)c1ccccc1)[C@@H](C)CC)C(=O)N[C@@H](Cc1c[nH]c2ccccc12)C(=O)O` (Ac-[Dip]L[NMeD]IIW-OH): 1500 nM; for `CC[C@H](C)[C@H](NC(=O)[C@H](CC(=O)O)NC(=O)[C@H](CC(C)C)NC(=O)[C@H](C(c1ccccc1)c1ccccc1)N(C)C(C)=O)C(=O)N[C@H](C(=O)N[C@@H](Cc1c[nH]c2ccccc12)C(=O)O)[C@@H](C)CC` (Ac-[NMeDip]LDIIW-OH): 8000 nM. For `CC[C@H](C)[C@H](NC(=O)[C@H](CC(=O)O)NC(=O)[C@H](CC(C)C)NC(=O)[C@@H](NC(C)=O)C1c2ccccc2CCc2ccccc21)C(=O)N[C@H](C(=O)N[C@@H](Cc1c[nH]c2ccccc12)C(=O)O)[C@@H](C)CC` (Ac-[X2]LDIIW-OH), in the data set with Caco-2, the Permeability (10e4*cm min-1) stood at 4.7. Consider `CC[C@H](C)[C@H](NC(=O)[C@H](CC(=O)O)NC(=O)[C@H](CC(C)C)NC(=O)[C@H](NC(C)=O)C1c2ccccc2CCc2ccccc21)C(=O)N[C@H](C(=O)N[C@@H](Cc1c[nH]c2ccccc12)C(=O)O)[C@@H](C)CC` (Ac-[dGly(5-dibenzosuberyl)]LDIIW-OH), for which the half-life in data set [1] was found to be 10.6 min. Besides, the Kb in the data set filed under Oryctolagus cuniculus [4] was 100 nM; in the data set filed under Oryctolagus cuniculus [2] it was 158 nM.
